# In PubChem BioAssay AID651576 (The Scripps Research Institute Molecular Screening Center, 2012):
# Where “and” joins values, the source holds several entries; their conditions need not be identical. Equal values may be shown once. Calls of active or inactive are those of the source.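 Rule for the calls: active = inhibition of at least 50%, averaged over three replicate wells; inactive = inhibition below 50%.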
# Tested on: HCV core protein (core106) dimerization, Hepatitis C virus
# Test: HCV core106 dimerization inhibitors, late-stage follow-up, biochemical, AlphaScreen luminescence, single dose 15 µM, powder samples (AID 651576)
# Conditions: AlphaScreen GST/Flag-core106 dimerization, at 15 µM, active compounds read high
# Outline: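 material = HCV core106 dimerization between GST-tagged and Flag-tagged core106 proteins | medium = HEPES pH 7.5 with DTT and CHAPS | probe or stimulus = acceptor and donor beads at 20 µg/mL each | timing = protein preincubation 1 h at room temperature, 1 h per bead step | technique = AlphaScreen luminescence | evaluation = percent signal inhibition relative to uninhibited control wells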
row,SMILES,inhibition
1,Cc1ccc(Cc2c(C)nc3nc(SCC(=O)NCCN4CCN(S(C)(=O)=O)CC4)nn3c2C)cc1,< 50% (inactive)
2,Cc1ccc(Cc2c(C)nc3nc(SCC(=O)NCCN4CCCN(S(=O)(=O)c5ccccc5)CC4)nn3c2C)cc1,83%
3,Cc1ccc(Cc2c(C)nc3nc(SCC(=O)NCCC(C)C)nn3c2C)cc1,43% (inactive)
4,Cc1nc2nc(SCC(=O)N3CCN(C(=O)CSc4nc5nc(C)c(Cc6ccc(Br)cc6)c(C)n5n4)CC3)nn2c(C)c1Cc1ccc(Br)cc1,25% (inactive)
5,Cc1ccc(Cc2c(C)nc3nc(SCC(=O)NCCN4CCCN(C(=O)OC(C)(C)C)CC4)nn3c2C)cc1,< 50% (inactive)
6,Cc1ccc(Cc2c(C)nc3nc(SCC(=O)NCCN4CCN(C(=O)OC(C)(C)C)CC4)nn3c2C)cc1,51%
7,Cc1ccc(Cc2c(C)nc3nc(SCC(=O)NCCCCCNC(=O)CSc4nc5nc(C)c(Cc6ccc(C)cc6)c(C)n5n4)nn3c2C)cc1,78%
8,Cc1ccc(Cc2c(C)nc3nc(SCC(=O)NCCN4CCN(S(=O)(=O)c5ccc(C)cc5)CC4)nn3c2C)cc1,< 50% (inactive)
9,Cc1ccc(Cc2c(C)nc3nc(SCC(=O)NCCC4CCOCC4)nn3c2C)cc1,< 50% (inactive)
10,Cc1ccc(Cc2c(CCc3ccccc3)nc3nc(SCC(=O)NCCN4CCOCC4)nn3c2C)cc1,44% (inactive)
11,Cc1ccc(Cc2c(C)nc3nc(SCC(=O)NCCN4CCN(C(=O)c5ccc(F)cc5)CC4)nn3c2C)cc1,< 50% (inactive)
12,Cc1ccc(Cc2c(C)nc3nc(SCC(=O)NCc4ccc(CNC(=O)CSc5nc6nc(C)c(Cc7ccc(C)cc7)c(C)n6n5)cc4)nn3c2C)cc1,89%
13,Cc1ccc(Cc2c(C)nc3nc(SCC(=O)NCCN4CCCN(C(=O)c5ccccc5)CC4)nn3c2C)cc1,< 50% (inactive)
14,Cc1ccc(Cc2c(C)nc3nc(SCC(=O)NCCN(C)C)nn3c2C)cc1,< 50% (inactive)
15,Cc1ccc(Cc2c(C)nc3nc(SCC(=O)NCCN4CCN(CCc5ccccc5)CC4)nn3c2C)cc1,65%
16,Cc1ccc(Cc2c(C)nc3nc(SCC(=O)N4C[C@@H]5C[C@H]4CN5C(=O)CSc4nc5nc(C)c(Cc6ccc(C)cc6)c(C)n5n4)nn3c2C)cc1,67%
17,Cc1nc2nc(SCC(=O)NCCN3CCOCC3)nn2c(C)c1Cc1ccc(Br)cc1,< 50% (inactive)
18,Cc1ccc(Cc2c(C)nc3nc(SCC(=O)NCC[N+]4(C)CCOCC4)nn3c2C)cc1,46% (inactive)
19,Cc1ccc(Cc2c(C)nc3nc(SCC(=O)N4CCN(C(=O)CSc5nc6nc(C)c(Cc7ccc(C)cc7)c(C)n6n5)CC4)nn3c2C)cc1,87%
20,Cc1ccc(Cc2c(C)nc3nc(SCC(=O)NCCN4CCCN(S(=O)(=O)c5ccc(C)cc5)CC4)nn3c2C)cc1,79%
21,C=CCN1CCN(CCNC(=O)CSc2nc3nc(C)c(Cc4ccc(C)cc4)c(C)n3n2)CC1,< 50% (inactive)
22,Cc1ccc(Cc2c(C)nc3nc(SCC(=O)NCCCNC(=O)CSc4nc5nc(C)c(Cc6ccc(C)cc6)c(C)n5n4)nn3c2C)cc1,96%
23,CCN(CC)CCCNC(=O)CSc1nc2nc(C)c(Cc3ccc(C)cc3)c(C)n2n1,65%
24,Cc1ccc(Cc2c(C)nc3nc(SCC(=O)Nc4ccccc4NC(=O)CSc4nc5nc(C)c(Cc6ccc(C)cc6)c(C)n5n4)nn3c2C)cc1,80%
25,Cc1ccc(Cc2c(C)nc3nc(SCC(=O)NCC4CCCCN4C(=O)CSc4nc5nc(C)c(Cc6ccc(C)cc6)c(C)n5n4)nn3c2C)cc1 (configuration not stated),93%
26,Cc1ccc(Cc2c(C)nc3nc(SCC(=O)NCCCCCCNC(=O)CSc4nc5nc(C)c(Cc6ccc(C)cc6)c(C)n5n4)nn3c2C)cc1,88%
27,Cc1ccc(Cc2c(C)nc3nc(SCC(=O)NCCN4CCCN(C(=O)c5ccc(F)cc5)CC4)nn3c2C)cc1,< 50% (inactive)

row,SMILES,inhibition
1,Cc1nc2nc(SCC(=O)NCCC3=CCCCC3)nn2c(C)c1Cc1ccc(Cl)cc1,30% (inactive)
2,Cc1ccc(Cc2c(C)nc3nc(SCc4ccc(Cl)cc4)nn3c2C)cc1,52%
3,Cc1ccc(Cc2c(C)nc3nc(SCC(=O)NCCN4CCN(C(=O)C(C)C)CC4)nn3c2C)cc1,< 50% (inactive)
4,Cc1ccc(Cc2c(C)nc3nc(SCC(=O)NCCNC(=O)CSc4nc5nc(C)c(Cc6ccc(C)cc6)c(C)n5n4)nn3c2C)cc1,52%
5,CCN(CC)C(=O)CSc1nc2nc(C)c(Cc3ccc(C)cc3)c(C)n2n1,11% (inactive)
6,Cc1nc2nc(SCC(=O)NCCCNC(=O)CSc3nc4nc(C)c(Cc5ccncc5)c(C)n4n3)nn2c(C)c1Cc1ccncc1,< 50% (inactive)
7,Cc1ccc(Cc2c(C)nc3nc(SCC(=O)NCCN4CCCN(S(C)(=O)=O)CC4)nn3c2C)cc1,53%
8,Cc1ccc(Cc2c(C)nc3nc(SCC(=O)NCCN4CCN(S(=O)(=O)c5ccccc5)CC4)nn3c2C)cc1,62%
9,Cc1nc2nc(SCC(=O)N(C)CCN3CCOCC3)nn2c(C)c1Cc1ccc(Br)cc1,12% (inactive)
10,Cc1ccc(Cc2c(C)nc3nc(SCC(=O)NCCN4CCN(Cc5ccccc5)CC4)nn3c2C)cc1,66%
11,Cc1ccc(Cc2c(C)nc3nc(SCC(=O)NCC[N+]4(Cc5ccc(F)cc5)CCN(Cc5ccc(F)cc5)CC4)nn3c2C)cc1,< 50% (inactive)
12,Cc1ccc(Cc2c(C)nc3nc(SCC(=O)NC4CCC(NC(=O)CSc5nc6nc(C)c(Cc7ccc(C)cc7)c(C)n6n5)CC4)nn3c2C)cc1 (configuration not stated),92%
13,Cc1cccc(Cc2c(C)nc3nc(SCC(=O)NCC(C)NC(=O)CSc4nc5nc(C)c(Cc6cccc(C)c6)c(C)n5n4)nn3c2C)c1 (configuration not stated),67%
14,Cc1ccc(Cc2c(C)nc3nc(SCC(=O)N4CCCN(C(=O)CSc5nc6nc(C)c(Cc7ccc(C)cc7)c(C)n6n5)CC4)nn3c2C)cc1,90%
15,Cc1ccc(Cc2c(C)nc3nc(SCC(=O)NCC4CCN(C(=O)CSc5nc6nc(C)c(Cc7ccc(C)cc7)c(C)n6n5)CC4)nn3c2C)cc1,89%
16,Cc1ccc(Cc2c(C)nc3nc(SCC(=O)NCCN4CCN(C(=O)c5ccccc5)CC4)nn3c2C)cc1,< 50% (inactive)
17,Cc1ccc(Cc2c(C)nc3nc(SCC(=O)NCCCCNC(=O)CSc4nc5nc(C)c(Cc6ccc(C)cc6)c(C)n5n4)nn3c2C)cc1,88%
18,CCCN1CCN(CCNC(=O)CSc2nc3nc(C)c(Cc4ccc(C)cc4)c(C)n3n2)CC1,< 50% (inactive)
19,Cc1nc2nc(SCC(=O)NCCN3CCOCC3)nn2c(C)c1Cc1ccncc1,-11% (inactive)
20,Cc1ccc(Cc2c(C)nc3nc(SCC(=O)NC4CCN(C(=O)CSc5nc6nc(C)c(Cc7ccc(C)cc7)c(C)n6n5)CC4)nn3c2C)cc1,80%
21,Cc1ccc(Cc2c(C)nc3nc(SCC(=O)NCCN4CCN(Cc5ccc(Cl)cc5)CC4)nn3c2C)cc1,87%
22,Cc1ccc(Cc2c(C)nc3nc(SCC(=O)N[C@H]4CCCN(C(=O)CSc5nc6nc(C)c(Cc7ccc(C)cc7)c(C)n6n5)C4)nn3c2C)cc1,85%
23,Cc1ccc(Cc2c(C)nc3nc(SCC(=O)NCCc4ccccc4)nn3c2C)cc1,40% (inactive)
24,Cc1ccc(Cc2c(C)nc3nc(SCC(=O)NC4CCCC(NC(=O)CSc5nc6nc(C)c(Cc7ccc(C)cc7)c(C)n6n5)C4)nn3c2C)cc1 (configuration not stated),98%
25,Cc1cccc(Cc2c(C)nc3nc(SCC(=O)NC4CCN(C(=O)CSc5nc6nc(C)c(Cc7cccc(C)c7)c(C)n6n5)C4)nn3c2C)c1 (configuration not stated),80%
26,Cc1ccc(Cc2c(C)nc3nc(SCC(=O)NCCN4CCN(Cc5ccc(F)cc5)CC4)nn3c2C)cc1,66%

# The remaining lines, values ahead:
row,inhibition,SMILES
1,51%,Cc1ccc(Cc2c(C)nc3nc(SCC(=O)NCCN4CCNCC4)nn3c2C)cc1
2,97% and 82%,Cc1ccc(Cc2c(C)nc3nc(SCC(=O)NCCN4CCCCCC4)nn3c2C)cc1
3,37% (inactive),Cc1ccc(Cc2c(C)nc3nc(SCC(=O)N4CCN(C)CC4)nn3c2C)cc1
4,42% (inactive),Cc1ccc(Cc2c(C)nc3nc(SCC(=O)N4CCNCC4)nn3c2C)cc1
5,13% (inactive),Cc1ccc(Cc2c(C)nc3nc(SCC(=O)N4CCOCC4)nn3c2C)cc1
6,16% (inactive),Cc1ccc(Cc2c(C)nc3nc(SCC(=O)NCCCN4CCCCCC4)nn3c2C)cc1
7,44% (inactive),Cc1ccc(Cc2c(C)nc3nc(SCC(=O)N4CCN(Cc5ccc(Cl)cc5)CC4)nn3c2C)cc1
8,< 50% (inactive),Cc1ccc(Cc2c(C)nc3nc(SCC(=O)NCCN4CCCC4)nn3c2C)cc1
9,87%,Cc1ccc(Cc2c(C)nc3nc(SCC(=O)N4CCCC4)nn3c2C)cc1
10,59%,Cc1ccc(Cc2c(C)nc3nc(SCC(=O)NC4CCCCCCC4)nn3c2C)cc1
11,79%,Cc1ccc(Cc2c(C)nc3nc(SCC(=O)NCCN4CCSCC4)nn3c2C)cc1
12,43% (inactive),Cc1ccc(Cc2c(C)nc3nc(SCC(=O)N4CCN(Cc5ccc(Br)cc5)CC4)nn3c2C)cc1
13,22% (inactive),Cc1ccc(Cc2c(C)nc3nc(SCC(=O)NCCC4=CCCCC4)nn3c2C)cc1
14,71%,Cc1cccc(Cc2c(C)nc3nc(SCC(=O)N4CCCCCC4)nn3c2C)c1
15,< 50% (inactive),CC(=O)N1CCN(CCNC(=O)CSc2nc3nc(C)c(Cc4ccc(C)cc4)c(C)n3n2)CC1
16,41% (inactive),Cc1ccc(Cc2c(C)nc3nc(SCC(=O)N4CCCCC4)nn3c2C)cc1
17,38% (inactive),CCCNC(=O)CSc1nc2nc(C)c(Cc3ccc(C)cc3)c(C)n2n1
18,51%,Cc1ccc(Cc2c(C)nc3nc(SCC(=O)N(C)C)nn3c2C)cc1
19,63%,Cc1ccc(Cc2c(C)nc3nc(SCC(=O)N4CCSCC4)nn3c2C)cc1
20,10% (inactive),Cc1ccc(Cc2c(C)nc3nc(SCC(=O)N4CCN(Cc5ccc(F)cc5)CC4)nn3c2C)cc1
21,33% (inactive),CCCNC(=O)CSc1nc2nc(C)c(Cc3cccc(C)c3)c(C)n2n1
22,< 50% (inactive),Cc1ccc(Cc2c(C)nc3nc(SCC(=O)NCCN4CCCNCC4)nn3c2C)cc1
23,41% (inactive),Cc1ccc(Cc2c(C)nc3nc(SCC(=O)N4CCN(CCc5ccccc5)CC4)nn3c2C)cc1
24,14% (inactive),Cc1ccc(Cc2c(C)nc3nc(SCC(=O)N4CCN(Cc5ccc(C)cc5)CC4)nn3c2C)cc1
